# The list is not random: actives were taken first. Their share in the collection is about 1.5%.
# NR2E3 ag-1 – agonists of human NR2E3 nuclear receptor. Q9Y5X4. CHO-S Gal4-NCOR/VP16-NR2E3 two-hybrid, luciferase. inhibition of corepressor binding, % at 3.98 µM. 360,000 tested, 0.35% active. AID 602229;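 active = inhibition above the mean of all tested compounds plus 3 SD, cut at about 70% in these data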;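 note: 0% = DMSO with NR2E3 transfected cells and 100% = cells lacking NR2E3 construct; higher means lower luciferase signal from less NR2E3 corepressor binding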
# Target sequence (Q9Y5X4 whole entry, looked up, the tested form may be a part): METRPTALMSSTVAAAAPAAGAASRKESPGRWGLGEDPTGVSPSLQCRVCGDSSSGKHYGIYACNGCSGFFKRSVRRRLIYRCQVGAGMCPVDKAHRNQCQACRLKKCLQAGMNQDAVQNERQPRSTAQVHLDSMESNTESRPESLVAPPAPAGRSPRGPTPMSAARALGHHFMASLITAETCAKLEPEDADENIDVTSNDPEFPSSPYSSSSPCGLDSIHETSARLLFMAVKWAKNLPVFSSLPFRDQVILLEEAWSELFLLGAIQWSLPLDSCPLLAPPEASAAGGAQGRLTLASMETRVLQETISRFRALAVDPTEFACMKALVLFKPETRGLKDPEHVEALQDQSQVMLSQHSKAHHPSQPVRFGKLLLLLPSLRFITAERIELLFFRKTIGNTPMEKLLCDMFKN
# NR1D1 modulator – modulators of human Rev-erb alpha DNA binding | P20393 | Rev-erbα–FITC-DNA binding, fluorescence polarization, 90 min | activity, % at 10 µM | 370,000 tested, 0.79% active;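 active = activity above about 14%, limit read from the data; passing the limit was not always enough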;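 note: 0% = DMSO wells with 35 nM protein and 100% = DMSO wells with 750 nM protein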
# NR2E3 ag-2 – activates human photoreceptor nuclear receptor NR2E3; GST-NR2E3/biotin-RetCOR TR-FRET, 1536-well; inhibition of corepressor binding, % at 4.78 µM; 320,000 tested, 0.12% active; AID 2300;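 active = percent inhibition above the cutoff of mean plus 3 SD of all tested compounds, set per screening campaign, cut at about 20% in these data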;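 note: 0% = DMSO wells and 100% = biotin wells as full block of FRET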
#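 Material: NR2E3–RetCOR corepressor complex / Incubation: Compound–protein incubation for 5 h at 4 °C / Dosing: compound at 4.8 µM, single dose / Detection: time-resolved FRET / Benchmarks: high control biotin, low control 0.6% DMSO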
# PG9 binder – binds the HIV-1 gp120 antibody PG9; TR-FRET gp120-PG9 antibody binding; inhibition, % at 6.7 µM; AID 624416; 360,000 tested, 0.43% active; in the data active = inhibition above about 8.5%
# PG9 bind confirm – PG9 antibody binding, confirmed | shares compounds with PG9 binder | TR-FRET PG9 antibody binding, biochemical | inhibition, % at 6.7 µM | 1,500 tested, 90% active | AID 651571; in the data active = inhibition above about 9%
# PGV04 Ab binding – counter-screen for PG9 binders: binding control antibody PGV04; AID 651604; inhibition, % at 6.7 µM; 1,500 tested, 95% active; shares compounds with PG9 binder; TR-FRET PGV04 antibody-gp120 binding, biochemical; in the data active = inhibition above about 9.5%
# PG9 binder DR – small molecules binding HIV-1 gp120 antibody PG9; shares compounds with PG9 binder; TR-FRET PG9 antibody-gp120 binding inhibition; IC50, µM; 95 tested, under 10 active; AID 651848; in the data active = IC50 below about 10 µM
# PGV04 DR counter – counter-screen for PG9 binders: binding to control antibody PGV04. shares compounds with PG9 binder. TR-FRET binding to control antibody PGV04. IC50, µM. 95 tested, 20% active
# PG126 DR counter – counter-screen for PG9 binders: binding to control antibody PG126 | shares compounds with PG9 binder | TR-FRET binding to antibody PG126, counterscreen | IC50, µM | 95 tested, 20% active | AID 651939
# NR1D1 mod conf – confirmation of modulators of human Rev-erb alpha DNA binding; shares compounds with NR1D1 modulator; Rev-erb alpha FITC-DNA binding, fluorescence polarization, 90 min; activation, % at 25 µM; 3,000 tested, 61% active; AID 1259319;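 active = activation at or above a set limit, or at least 3 SD above the negative control mean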;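 note: 0% = 35 nM protein with DMSO and 100% = 750 nM protein high control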
# RORg DNA counter – counter-screen for Rev-erb alpha modulators: RORgamma DNA binding; shares compounds with NR1D1 modulator; purified RORgamma protein-FITC-DNA binding, fluorescence polarization; IC50, µM; 910 tested, 8% active;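 active = Compounds whose fitted half-maximal concentration for disrupting protein-DNA binding is below 10 micromolar; the record names Rev-erb in its text, so the target is in doubt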
# Numbers without * were called inactive; i = inactive; / = no result shown. Cut-off read from the data, not from the text of the source, unless noted: active = IC50 below about 9 µM; inactive = the rest.
SMILES,NR2E3 ag-1,NR1D1 modulator,NR2E3 ag-2,PG9 binder,PG9 bind confirm,PGV04 Ab binding,NR1D1 mod conf,RORg DNA counter,others
O=C(CCCCn1c(=S)[nH]c2ccsc2c1=O)NCc1ccc2c(c1)OCO2,18,20*,1,15*,16*,28*,14,/,
Cc1cc(-c2cccc(Br)c2)c(C#N)c(N)n1,-20,21*,19,34*,38*,61*,7,/,
CC1CCN(CCCn2c(=S)[nH]c3c(sc4ccccc43)c2=O)CC1,-32,-4,1,15*,9.7*,9.4*,/,/,PG9 binder DR=i;PGV04 DR counter=i;PG126 DR counter=i
CSc1nc(-c2ccc(Cl)cc2)nc(N)c1C#N,7,29*,-3,25*,49*,67*,-2,/,
CCOc1ccccc1-c1nc(-c2cc3ccc(C)cc3[nH]c2=O)no1,16,66*,2,18*,13*,27*,44*,/,
Cc1nc2sc(C(=O)OCC(=O)N3c4ccccc4CC3C)c(C)c2c(=O)[nH]1 (stereo not given),15,20*,2,9.9*,21*,26*,14,/,
Cc1cccc(C)c1NC(=O)CSc1nc(C)c(CC(=O)c2ccc(Br)cc2)c(C)c1C#N,-56,141*,-9,26*,53*,70*,78*,/,
Cc1cc(C)c(C#N)c(SCCS(=O)(=O)Cc2ccc(Cl)cc2)n1,4,36*,-3,11*,22*,31*,18*,/,
CCN(CC)C(=O)c1ccc2c(=O)n(Cc3ccc4c(c3)OCO4)c(=S)[nH]c2c1,-3,29*,1,24*,4,9,11,/,
C[C@@H]1CCC[C@]2(O[C@H](CCO)C[C@H](O)[C@H]2O)O1,-9,-4,-1,13*,-3,-2,/,/,
O=c1[nH]c2cc(Br)c(Br)nc2[nH]1,/,-2,/,/,/,/,/,/,
Nc1cc(=O)[nH]c(SCc2nc3ccccc3n2Cc2ccccc2)n1,-1,3,3,1,/,/,/,/,
CC(COc1ccc(C(F)(F)F)cc1)CN1CCC(C(O)(c2ccccc2)c2ccccc2)CC1 (stereo not given),/,3,/,/,/,/,/,/,
COC(=O)Cn1c(=NC(=O)c2ccc(OC)cc2)sc2cc(OC)ccc21,-9,34*,1,64*,49*,60*,-3,/,
CCn1c(=O)c(-c2nc3ccccc3[nH]2)c(O)c2ccccc21,/,32*,4,44*,43*,49*,1,/,
O=C(NCC1CCCO1)c1cc(-c2ccccc2)nc2ccc(Br)cc12 (stereo not given),-19,33*,16,15*,19*,25*,26*,/,
COC(=O)[C@@]12CCCCC3=C1N(CCC3)C(=O)[C@H]2CC(=O)N1CCN(C(=O)c2ccco2)CC1,/,2,/,/,/,/,/,/,
Cc1c(-c2ccc(Cl)cc2)oc(=O)c2c(N)n(-c3ccccc3)nc12,-21,49*,-48,36*,31*,39*,49*,>40,
COC(=O)C1CN(C2CC2)CCS(=O)(=O)N1Cc1cn(Cc2ccc(C)cc2)nn1 (stereo not given),/,0,/,/,/,/,/,/,
C[C@H]1[C@H](N)CC[C@@]23CCCN2C(=O)CCC[C@@H]13,/,3,/,/,/,/,/,/,
O=C(CCCn1c(=S)[nH]c2cc3c(cc2c1=O)OCO3)N1CCN(c2ccc(Cl)cc2)CC1,3,21,2,4,/,/,/,/,
CCOC(=O)c1ccc(NC(=O)CSc2nnc(SCc3cccc4ccccc34)s2)cc1,/,6,/,/,/,/,/,/,
COC(=O)c1cc2sccc2n1CC(=O)Nc1cc(OC)cc(OC)c1,4,2,1,-1,/,/,/,/,
C=CCn1c(SCC(=O)Nc2sccc2C#N)nc2sc(C)c(C)c2c1=O,8,97*,9,11*,26*,44*,63*,>40,

# Compound activity deposited in PubChem by several laboratories.
